The target of assay [1] is Serotonin 3 (5-HT3) receptor (Homo sapiens) (UniProt P46098+A5X5Y0+O95264+Q70Z44+Q8WXA8). The assay is described as follows: The compound was tested for binding affinity against 5-hydroxytryptamine 3 receptor in guinea pig ileum. To be noted: Cavia porcellus, target entry is the homologue from another species. It is filed as tissue-based.
In assay [2] the target is 5-hydroxytryptamine receptor 4 (Rattus norvegicus) (UniProt Q62758). The experiment in a line: Antagonistic activity evaluated by ability to block serotonin induced relaxation (via 5-hydroxytryptamine 4 receptor) in carbamylcholine (10e-6 M) contracted esophagus at a concentration of 3*10e-8 M. In kind it is functional. In short, it runs like this: (§1)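 Isolated rat esophagus precontracted with carbamylcholine (10^-6 M), then challenged with serotonin (1 μM) in the presence of antagonist at the stated concentration or vehicle. Read-out is % relaxation to serotonin, given as mean ± SEM with the number of determinations.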
Sequence of 5-hydroxytryptamine receptor 4 (Rattus norvegicus) (Q62758 whole entry): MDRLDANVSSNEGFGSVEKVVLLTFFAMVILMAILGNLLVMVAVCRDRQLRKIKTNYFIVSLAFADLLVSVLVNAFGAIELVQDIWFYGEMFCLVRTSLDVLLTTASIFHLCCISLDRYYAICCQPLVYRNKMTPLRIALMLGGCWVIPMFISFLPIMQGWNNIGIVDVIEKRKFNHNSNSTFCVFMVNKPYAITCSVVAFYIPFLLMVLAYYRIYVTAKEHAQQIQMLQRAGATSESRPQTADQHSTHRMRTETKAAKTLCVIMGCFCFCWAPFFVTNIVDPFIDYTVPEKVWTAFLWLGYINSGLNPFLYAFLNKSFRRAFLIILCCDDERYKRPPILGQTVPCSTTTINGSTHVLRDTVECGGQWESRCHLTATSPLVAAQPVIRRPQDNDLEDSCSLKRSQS

For assay [3], the target named is Serotonin 2 (5-HT2) receptor (Rattus norvegicus) (UniProt P30994+P08909+P14842). The experiment in a line: Binding affinity against 5-hydroxytryptamine 2 receptor in serotonin-induced contraction of the rat aorta. In kind it is tissue-based.
Sequence of Serotonin 2 (5-HT2) receptor (Rattus norvegicus) (P08909 whole entry, looked up): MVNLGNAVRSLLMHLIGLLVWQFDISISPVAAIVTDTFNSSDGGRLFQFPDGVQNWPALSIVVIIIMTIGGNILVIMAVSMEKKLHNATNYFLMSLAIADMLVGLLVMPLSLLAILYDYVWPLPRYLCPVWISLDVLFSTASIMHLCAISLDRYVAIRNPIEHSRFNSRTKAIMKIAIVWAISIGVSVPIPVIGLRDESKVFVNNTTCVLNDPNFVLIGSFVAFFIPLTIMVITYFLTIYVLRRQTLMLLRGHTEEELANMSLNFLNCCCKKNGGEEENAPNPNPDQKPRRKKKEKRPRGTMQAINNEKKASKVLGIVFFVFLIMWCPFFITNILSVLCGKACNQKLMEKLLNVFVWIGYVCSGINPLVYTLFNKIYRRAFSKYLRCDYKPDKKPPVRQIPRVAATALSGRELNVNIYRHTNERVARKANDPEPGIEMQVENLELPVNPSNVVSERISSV
Sequence of Serotonin 2 (5-HT2) receptor (Rattus norvegicus) (P14842 whole entry, looked up): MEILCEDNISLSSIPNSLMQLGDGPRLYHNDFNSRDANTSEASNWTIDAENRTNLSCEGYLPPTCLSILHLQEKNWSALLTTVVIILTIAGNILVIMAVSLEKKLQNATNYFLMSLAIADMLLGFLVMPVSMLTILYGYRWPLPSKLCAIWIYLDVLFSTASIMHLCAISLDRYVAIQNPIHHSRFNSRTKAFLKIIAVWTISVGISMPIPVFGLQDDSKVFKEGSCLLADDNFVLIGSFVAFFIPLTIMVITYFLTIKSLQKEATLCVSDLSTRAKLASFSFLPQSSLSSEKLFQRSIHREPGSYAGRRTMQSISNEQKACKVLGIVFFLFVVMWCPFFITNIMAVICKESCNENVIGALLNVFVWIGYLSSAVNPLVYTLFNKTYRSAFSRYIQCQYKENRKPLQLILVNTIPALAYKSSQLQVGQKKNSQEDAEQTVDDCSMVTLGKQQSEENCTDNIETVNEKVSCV
Sequence of Serotonin 2 (5-HT2) receptor (Rattus norvegicus) (P30994 whole entry, looked up): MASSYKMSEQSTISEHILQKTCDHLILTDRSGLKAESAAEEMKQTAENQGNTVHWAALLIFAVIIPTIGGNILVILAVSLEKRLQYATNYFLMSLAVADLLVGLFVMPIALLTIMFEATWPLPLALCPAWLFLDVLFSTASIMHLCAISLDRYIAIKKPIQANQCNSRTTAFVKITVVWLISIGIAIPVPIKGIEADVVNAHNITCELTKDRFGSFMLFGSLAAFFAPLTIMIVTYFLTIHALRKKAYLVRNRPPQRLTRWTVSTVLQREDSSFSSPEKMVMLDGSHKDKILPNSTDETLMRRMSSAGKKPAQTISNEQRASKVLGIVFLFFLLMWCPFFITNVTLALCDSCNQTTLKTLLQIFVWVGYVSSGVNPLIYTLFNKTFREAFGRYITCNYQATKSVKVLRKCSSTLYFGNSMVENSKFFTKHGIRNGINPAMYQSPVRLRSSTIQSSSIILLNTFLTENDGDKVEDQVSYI
The target in assay [4] is 5-hydroxytryptamine receptor 4 (Rattus norvegicus) (UniProt Q62758). The experiment in a line: Antagonistic activity evaluated by ability to block serotonin induced relaxation (mediated by activation of 5-hydroxytryptamine 4 receptor) in carbamylcholine (10e-6 M) contracted esophagus at a concentration of 10e-5 M. It is filed as functional, tissue-based. In short, it runs like this:
(§2)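 Isolated rat esophagus precontracted with carbamylcholine (10^-6 M). Tissue was challenged with serotonin (1 µM) in the presence of the antagonist at a given concentration or of vehicle. Relaxation was recorded as % relaxation to 10^-6 M 5-HT, given as mean ± SEM with the number of determinations.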

Assay [5] has the same target. The assay is described as follows: Antagonistic activity by ability to block serotonin induced relaxation (mediated by activation of 5-hydroxytryptamine 4 receptor) in carbamylcholine (10e-6 M) contracted esophagus at a concentration of 10e-7 M. In kind it is functional, tissue-based. In outline:
as §2

For assay [6] the target is unchanged. The assay is described as follows: Antagonistic activity evaluated by ability to block serotonin induced relaxation via 5-hydroxytryptamine 4 receptor) in carbamylcholine (10e-6 M) contracted esophagus at a concentration of 0.1 mg/kg (p.o.). Details: dose 0.1 mg/kg. It is filed as functional, organism-based. In short, it runs like this:
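Rats were dosed with the antagonist by oral gavage. Esophagus was removed 3 h after dosing and challenged ex vivo with serotonin. Read-out was % relaxation of the carbamylcholine-contracted tissue to 10^-6 M 5-HT, given as mean ± SEM with the number of determinations.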

Assay [7] has as its target T1, Adrenergic receptor alpha-1 (Rattus norvegicus) (UniProt P15823+P23944+P43140). The experiment in a line: Binding affinity for Alpha-1 adrenergic receptor in rat aorta determined by block of norepinephrine induced contraction of rat aorta. In kind it is tissue-based.
Assay [8] deals with T1, Adrenergic receptor alpha-1 (Rattus norvegicus). The experiment in a line: Affinity for the alpha-1 adrenergic receptor determined by the displacement of [3H]prazosin from rat whole brain tissue. In kind it is tissue-based.
Assay [9] addresses 5-hydroxytryptamine receptor 4 (Rattus norvegicus) (UniProt Q62758). The experiment in a line: Antagonistic activity of compound was evaluated by ability to block serotonin induced relaxation (mediated by activation of 5-hydroxytryptamine 4 receptor) in carbamylcholine (10e-6 M) contracted esophagus at a concentration of 3*10e-7 M. It is filed as functional. In short, it runs like this:
as §1

The target is the same in assay [10]. The assay is described as follows: Antagonistic activity by ability to block serotonin induced relaxation (mediated by activation of 5-hydroxytryptamine 4 receptor) in carbamylcholine (10e-6 M) contracted esophagus at a concentration of 10e-6 M. It is filed as functional, tissue-based. In outline:
as §2

Assay [11] shares this target. The assay is described as follows: Antagonistic activity evaluated by ability to block serotonin induced relaxation (mediated by activation of 5-hydroxytryptamine 4 receptor) in carbamylcholine (10e-6 M) contracted esophagus at a concentration of 10e-8 M. It is filed as functional, tissue-based. In outline: as §2
Assay [12] has the same target. The assay is described as follows: Antagonistic activity of compound was evaluated by ability to block serotonin induced relaxation (mediated by activation of 5-hydroxytryptamine 4 receptor) in carbamylcholine (10e-6 M) contracted esophagus at a concentration of 10e-7 M. In kind it is functional. In outline: as §1

Bounds are passed on as bounds.

Molecule `CC(C)n1nc(C(=O)NC2CCN(C)CC2)c2ccccc21` yielded a pKb in assay [1] of 6.3. The Relaxation in assay [2] turned out to be 37.3%.
On to `CC(C)n1nc(C(=O)NCCN2CCCCC2)c2ccccc21`, for which the pKb in assay [3] is less than 5; in [1], 5.8; in assay [7], 4.9. For the same molecule, the Relaxation is 6.6% in assay [4], 22% in assay [5] and 38% in assay [6]. Also, the pKi in [8] came to 4.8.
For the molecule `CC(C)n1nc(C(=O)NCCCN2CCCCC2)c2ccccc21`, the Relaxation in assay [5] is 27.3%; in [9], 14.3%; in [6], 15%; in assay [10], 6.3%. In assay [8], this molecule gave a pKi of less than 4.5.
Consider `CN1[C@@H]2CC[C@H]1C[C@@H](NC(=O)c1cc(Cl)cc3c1OC(C)(C)C3)C2`, for which the pKb in assay [1] was 8.78. The Relaxation in assay [4] turned out to be 22.2%; in assay [10] it was 37%.
As to `CC(C)n1nc(C(=O)NC2CC3CCC(C2)N3C)c2ccccc21` (stereo not given), the Relaxation in [11] was 43.2%; in [12], 9%; in [10] it was 8%.
Turning to `COc1cc(N)c(Cl)cc1C(=O)NC1CCN(CCCOc2ccc(F)cc2)CC1OC` (stereo not given), the results for the pKb in assay [3] and in assay [7] were 7.89 and 6.7, respectively. Besides, the Relaxation in assay [4] was determined as 20.3%; in [10] it was 7%.
With `CC(C)n1c(=O)n(C(=O)NC2CC3CCC(C2)N3C)c2ccccc21` (stereo not given), in assay [1], the pKb stood at 7.5. In addition, the Relaxation in assay [11] was 55%; in assay [2], 13.8%; in assay [10], 2.7%.
Take `CC(C)n1nc(C(=O)NC2CCN(Cc3ccccc3)CC2)c2ccccc21`: the figures for the pKb in [3] and in assay [7] were 5.5 and less than 5, respectively. Further, the Relaxation in [5] worked out at 24.5%; in [11] it was 38.5%; in assay [2], 23.3%; in assay [10], 3.85%. For the same molecule, the negative-log Ki (pKi) in [8] is less than 4.

(Values after ChEMBL document CHEMBL1131384, “Synthesis and structure-activity relationships of potent and orally active 5-HT4 receptor antagonists: indazole and benzimidazolone derivatives” (J Med Chem, 1998).)
